Results: ChEMBL document CHEMBL4316620, “Dihydropyrrolones as bacterial quorum sensing inhibitors” (Bioorg Med Chem Lett, 2019)
Activity calls are given as the source filed them. No cut-off for these calls is given here.

Experiments:
Pseudomonas aeruginosa [1] = assay: Toxicity in Pseudomonas aeruginosa MH602 PlasB::gfp assessed as inhibition of bacterial growth at 125 uM incubated for 15 hrs by spectrophotometry; format: organism-based; conditions: MH602, 15 h, read-out: GI
Pseudomonas aeruginosa [2] = assay: Toxicity in Pseudomonas aeruginosa MH602 PlasB::gfp assessed as inhibition of bacterial growth at 31.25 uM incubated for 15 hrs by spectrophotometry; format: organism-based; conditions: MH602, 15 h, read-out: GI
Pseudomonas aeruginosa [3] = assay: Toxicity in Pseudomonas aeruginosa MH602 PlasB::gfp assessed as inhibition of bacterial growth at 62.5 uM incubated for 15 hrs by spectrophotometry; format: organism-based; conditions: MH602, 15 h, read-out: GI
[4] = Inhibition of quorum sensing system in Pseudomonas aeruginosa MH602 PlasB::gfp at 250 uM incubated for 15 hrs by GFP reporter gene assay
Summary of the method: (§1)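 Reporter strain P. aeruginosa PlasB::gfp (PAMH602) makes its own AHL; lasB promoter drives GFP-ASV. Cultures incubated with compound over 250–31.25 µM at 37 °C for 15 h, then GFP fluorescence read at 535 nm. QSI expressed as % relative to untreated PAMH602 negative control. Furanone positive control.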

Pseudomonas aeruginosa [5] = assay: Toxicity in Pseudomonas aeruginosa MH602 PlasB::gfp assessed as inhibition of bacterial growth at 250 uM incubated for 15 hrs by spectrophotometry; format: organism-based; conditions: MH602, 15 h, read-out: GI
[6] = Inhibition of quorum sensing system in Pseudomonas aeruginosa MH602 PlasB::gfp at 125 uM incubated for 15 hrs by GFP reporter gene assay; summary of the method: as §1
[7] = Inhibition of quorum sensing system in Pseudomonas aeruginosa MH602 PlasB::gfp at 62.5 uM incubated for 15 hrs by GFP reporter gene assay; summary of the method: as §1
[8] = Inhibition of quorum sensing system in Pseudomonas aeruginosa MH602 PlasB::gfp at 31.25 uM incubated for 15 hrs by GFP reporter gene assay; summary of the method: as §1
Pseudomonas aeruginosa [9] = assay: Inhibition of biofilm formation in Pseudomonas aeruginosa PAO1 at 250 uM incubated for 6 hrs by crystal violet staining based method; format: functional; conditions: for inhibition at 250 µM: PAO1, 6 h
Summary of the method: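 P. aeruginosa PA01 biofilm. Cultures grown with or without test compound for 6 h. Biofilm biomass quantified by crystal violet staining (OD550). % inhibition calculated relative to DMSO control.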

Structure (SMILES)	inhibition [4]	inhibition [6]	inhibition [7]	inhibition [8]	inhibition at 125 µM (Pseudomonas aeruginosa [1])	inhibition at 31.25 µM (Pseudomonas aeruginosa [2])	inhibition at 62.5 µM (Pseudomonas aeruginosa [3])	inhibition at 250 µM (Pseudomonas aeruginosa [5])	inhibition (Pseudomonas aeruginosa [9])	inhibition at 250 µM (Pseudomonas aeruginosa [9])
COc1ccc(C2=CC(=O)NC2)cc1	66.5%	48.5%	27.2%	26.9%	≤ 15%	≤ 15%	≤ 15%	≤ 15%	inactive	
O=C1C=C(c2ccccc2F)/C(=C/Br)N1	86.3%	81.3%	75%	61.5%	> 30%	≤ 15%	15 to 30%	> 30%		
C=C1C(c2ccccc2F)=CC(=O)N1c1ccccc1	63.7%	60.9%	56.9%	46.4%	≤ 15%	≤ 15%	≤ 15%	≤ 15%		38.2%
C=C1NC(=O)C=C1c1ccccc1F	72%	69.7%	58.3%	37.8%	≤ 15%	≤ 15%	≤ 15%	≤ 15%		51.3%
O=C1C=C(c2ccc(Br)cc2)CN1	65.9%	42.8%	25%	21.9%	≤ 15%	≤ 15%	≤ 15%	≤ 15%	inactive	
C=C1NC(=O)C=C1c1cccc(C(F)(F)F)c1	74.4%	67.9%	57.1%	35.4%	≤ 15%	≤ 15%	≤ 15%	≤ 15%		50.3%
C=C1NC(=O)C(C)=C1c1cccc(C(F)(F)F)c1	47.2%	47%	33.2%	26.3%	≤ 15%	≤ 15%	≤ 15%	≤ 15%		
O=C1C=C(c2ccccc2F)CN1	67.9%	48.8%	30.5%	24.4%	≤ 15%	≤ 15%	≤ 15%	≤ 15%		10.9%
O=C1C=C(c2ccc(Cl)cc2)CN1	61.5%	42.7%	26.4%	22.6%	≤ 15%	≤ 15%	≤ 15%	≤ 15%		9.6%
C=C1NC(=O)C(C)=C1c1ccccc1F	54.8%	48.8%	31.7%	28.8%	≤ 15%	≤ 15%	≤ 15%	≤ 15%		
C=C1C(c2ccccc2F)=CC(=O)N1Cc1ccccc1	55.2%	52.4%	47.5%	27%	≤ 15%	≤ 15%	≤ 15%	≤ 15%		
C=C1NC(=O)C=C1c1ccccc1Cl	72%	69.7%	58.3%	37.8%	≤ 15%	≤ 15%	≤ 15%	≤ 15%		
C=C1NC(=O)C(C)=C1c1ccc(Br)cc1	59.6%	45.2%	38.1%	33.7%	≤ 15%	≤ 15%	≤ 15%	≤ 15%		

Further lines, with some results ahead:

inhibition [4]	inhibition [6]	inhibition [7]	inhibition [8]	Structure (SMILES)	inhibition at 125 µM (Pseudomonas aeruginosa [1])	inhibition at 31.25 µM (Pseudomonas aeruginosa [2])	inhibition at 62.5 µM (Pseudomonas aeruginosa [3])	inhibition at 250 µM (Pseudomonas aeruginosa [5])	inhibition (Pseudomonas aeruginosa [9])	inhibition at 250 µM (Pseudomonas aeruginosa [9])
61.6%	52.6%	42.7%	15.2%	C=C1C(c2ccc(Br)cc2)=CC(=O)N1c1ccc(C)cc1	≤ 15%	≤ 15%	≤ 15%	15 to 30%		16.3%
80.5%	78.7%	72.3%	36.5%	C=C1NC(=O)C=C1c1ccc(C)cc1	≤ 15%	≤ 15%	≤ 15%	≤ 15%		
50.5%	43.3%	34.7%	29.3%	C=C1C(c2ccccc2F)=CC(=O)N1c1cccc(Br)c1	≤ 15%	≤ 15%	≤ 15%	≤ 15%		40.8%
64.4%	57.3%	49.6%	38.7%	C=C1C(c2ccccc2F)=CC(=O)N1c1cccc(Cl)c1	≤ 15%	≤ 15%	≤ 15%	≤ 15%		46.9%
50.9%	49.1%	47.7%	5.8%	C=C1C(c2ccc(Br)cc2)=CC(=O)N1c1cccc(F)c1	≤ 15%	≤ 15%	≤ 15%	≤ 15%		29.3%
67.4%	55.6%	42.8%	34.1%	C=C1C(c2ccc(Br)cc2)=CC(=O)N1c1csc2ccccc12	≤ 15%	≤ 15%	≤ 15%	15 to 30%		13.2%
84.8%	77.8%	66.6%	56.8%	O=C1C=C(c2ccccc2)/C(=C/Br)N1	> 30%	≤ 15%	15 to 30%	> 30%		
47.7%	38.2%	33.2%	23.7%	C=C1NC(=O)C(C)=C1c1ccc(Cl)cc1	≤ 15%	≤ 15%	≤ 15%	≤ 15%		
82.3%	53.9%	53.5%	38.2%	O=C1C=C(c2ccc(Br)cc2)/C(=C/Br)N1	> 30%	≤ 15%	15 to 30%	> 30%		
